Assay results taken from ChEMBL document CHEMBL1955778, “Design and synthesis of novel 7-aminoquinazoline derivatives: antitumor and anticonvulsant activities” (Bioorg Med Chem Lett, 2012).

Legend:
Type in all cases: functional
Details in all cases: read-out: GI
SK-OV-3 = assay: Growth inhibition of human SKOV3 cells at 10 uM relative to control
Summary of the method: (§1)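 Each cell line in a 60-line human tumour panel exposed to one 10 μM concentration. Growth inhibition percentage computed as 100 minus the percentage activity relative to control.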

OVCAR-5 = assay: Growth inhibition of human OVCAR5 cells at 10 uM relative to control; summary of the method: as §1
UACC-62 = assay: Growth inhibition of human UACC62 cells at 10 uM relative to control
Summary of the method: (§2)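 Single-dose screen across the 60-cell-line human tumor panel at 10 μM. Growth inhibition is reported as a percentage, taken as 100 minus the % growth relative to untreated control.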

MDA-MB-435 = assay: Growth inhibition of human MDA-MB-435 cells at 10 uM relative to control; summary of the method: as §1
Malme-3M = assay: Growth inhibition of human MALME-3M cells at 10 uM relative to control; summary of the method: as §1
M14 = assay: Growth inhibition of human M14 cells at 10 uM relative to control; summary of the method: as §1
U-251 = assay: Growth inhibition of human U251 cells at 10 uM relative to control; summary of the method: as §2
SNB-19 = assay: Growth inhibition of human SNB19 cells at 10 uM relative to control; summary of the method: as §2
SNB-75 = assay: Growth inhibition of human SNB75 cells at 10 uM relative to control; summary of the method: as §2
SF-295 = assay: Growth inhibition of human SF295 cells at 10 uM relative to control; summary of the method: as §1
SF-539 = assay: Growth inhibition of human SF539 cells at 10 uM relative to control; summary of the method: as §1
SF-268 = assay: Growth inhibition of human SF268 cells at 10 uM relative to control; summary of the method: as §1
KM12 = assay: Growth inhibition of human KM12 cells at 10 uM relative to control; summary of the method: as §1
HCT-15 = assay: Growth inhibition of human HCT15 cells at 10 uM relative to control; summary of the method: as §1
HCC 2998 = assay: Growth inhibition of human HCC2998 cells at 10 uM relative to control; summary of the method: as §1
NCI-H522 = assay: Growth inhibition of human NCI-H522 cells at 10 uM relative to control; summary of the method: as §1
NCI-H322M = assay: Growth inhibition of human NCI-H322M cells at 10 uM relative to control; summary of the method: as §1
HOP-62 = assay: Growth inhibition of human HOP62 cells at 10 uM relative to control; summary of the method: as §1
EKVX = assay: Growth inhibition of human EKVX cells at 10 uM relative to control; summary of the method: as §1
RPMI-8226 = assay: Growth inhibition of human RPMI8226 cells at 10 uM relative to control; summary of the method: as §1
CCRF-CEM = assay: Growth inhibition of human CCRF-CEM cells at 10 uM relative to control; summary of the method: as §1
T47D = assay: Growth inhibition of human T47D cells at 10 uM relative to control; summary of the method: as §2
BT-549 = assay: Growth inhibition of human BT549 cells at 10 uM relative to control; summary of the method: as §1
PC-3 = assay: Growth inhibition of human PC3 cells at 10 uM relative to control; summary of the method: as §1
UO-31 = assay: Growth inhibition of human UO31 cells at 10 uM relative to control; summary of the method: as §2
TK-10 = assay: Growth inhibition of human TK10 cells at 10 uM relative to control; summary of the method: as §2
CAKI-1 = assay: Growth inhibition of human CAKI-1 cells at 10 uM relative to control; summary of the method: as §1
A498 = assay: Growth inhibition of human A498 cells at 10 uM relative to control; summary of the method: as §1

Question: With `Cc1ccccc1-n1c(C)nc2cc(N)ccc2c1=S` as the compound, how does the inhibition of growth at 10 µM (SK-OV-3) read?
Answer: Its inhibition of growth at 10 µM is 5%.

Question: And the inhibition of growth at 10 µM (OVCAR-5)?
Answer: Its inhibition of growth at 10 µM is 10%.

Question: What about the inhibition of growth at 10 µM (UACC-62) of the same compound?
Answer: The inhibition of growth at 10 µM was 9%.

Question: What about the inhibition of growth at 10 µM (MDA-MB-435) of the same compound?
Answer: Its inhibition of growth at 10 µM is 9.8%.

Question: What about the inhibition of growth at 10 µM (Malme-3M) of the same compound?
Answer: The inhibition of growth at 10 µM was 17%.

Question: What about the inhibition of growth at 10 µM (M14) of the same compound?
Answer: The inhibition of growth at 10 µM was 4%.

Question: And the inhibition of growth at 10 µM (U-251)?
Answer: Its inhibition of growth at 10 µM is 6%.

Question: What about the inhibition of growth at 10 µM (SNB-19) of the same compound?
Answer: The inhibition of growth at 10 µM was 2%.

Question: What about the inhibition of growth at 10 µM (SNB-75) of the same compound?
Answer: Its inhibition of growth at 10 µM is 15.5%.

Question: And the inhibition of growth at 10 µM (SF-295)?
Answer: The inhibition of growth at 10 µM was 16.6%.

Question: And the inhibition of growth at 10 µM (SF-539)?
Answer: The inhibition of growth at 10 µM was 2%.

Question: What about the inhibition of growth at 10 µM (SF-268) of the same compound?
Answer: The inhibition of growth at 10 µM was 10.6%.

Question: What about the inhibition of growth at 10 µM (KM12) of the same compound?
Answer: Its inhibition of growth at 10 µM is 8.3%.

Question: And the inhibition of growth at 10 µM (HCT-15)?
Answer: The inhibition of growth at 10 µM was 2.5%.

Question: And the inhibition of growth at 10 µM (HCC 2998)?
Answer: Its inhibition of growth at 10 µM is 16.6%.

Question: What about the inhibition of growth at 10 µM (NCI-H522) of the same compound?
Answer: Its inhibition of growth at 10 µM is 4%.

Question: And the inhibition of growth at 10 µM (NCI-H322M)?
Answer: Its inhibition of growth at 10 µM is 11.1%.

Question: And the inhibition of growth at 10 µM (HOP-62)?
Answer: Its inhibition of growth at 10 µM is 5.5%.

Question: And the inhibition of growth at 10 µM (EKVX)?
Answer: The inhibition of growth at 10 µM was 15.2%.

Question: What about the inhibition of growth at 10 µM (RPMI-8226) of the same compound?
Answer: The inhibition of growth at 10 µM was 4%.

Question: What about the inhibition of growth at 10 µM (CCRF-CEM) of the same compound?
Answer: The inhibition of growth at 10 µM was 9.5%.

Question: What about the inhibition of growth at 10 µM (T47D) of the same compound?
Answer: Its inhibition of growth at 10 µM is 11%.

Question: And the inhibition of growth at 10 µM (BT-549)?
Answer: The inhibition of growth at 10 µM was 8%.

Question: And the inhibition of growth at 10 µM (PC-3)?
Answer: The inhibition of growth at 10 µM was 9.5%.

Question: And the inhibition of growth at 10 µM (UO-31)?
Answer: The inhibition of growth at 10 µM was 22%.

Question: And the inhibition of growth at 10 µM (TK-10)?
Answer: The inhibition of growth at 10 µM was 10%.

Question: What about the inhibition of growth at 10 µM (CAKI-1) of the same compound?
Answer: Its inhibition of growth at 10 µM is 5%.

Question: And the inhibition of growth at 10 µM (A498)?
Answer: Its inhibition of growth at 10 µM is 20%.
